Assay results as given in ChEMBL document CHEMBL2407075, “Sulphonamido-quinoxalines: search for anticancer agent” (Eur J Med Chem, 2013).

Legend:
[1] = tested on: SNB-19; assay: Growth inhibition of human SNB19 cells at 10 uM after 48 hrs by sulforhodamine B assay; assay type: functional; settings: SNB-19, 48 h, read-out: GI
Procedure, shortened: (§1)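 Single-dose screen at 10 µM across the NCI 60 panel. Cells in RPMI 1640 with 5% FBS and 2 mM L-glutamine, plated at 5000–40,000/well and preincubated 24 h at 37 °C, 5% CO2. Drug in DMSO, 48 h exposure. Fixed with TCA, stained with SRB, A515 read. Percent growth is taken relative to untreated control, and inhibition is 100 minus growth.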

[2] = tested on: MDA-MB-435; assay: Growth inhibition of human MDA-MB-435 cells at 10 uM after 48 hrs by sulforhodamine B assay; assay type: functional; settings: MDA-MB-435, 48 h, read-out: GI; procedure, shortened: as §1
[3] = tested on: SK-MEL-5; assay: Growth inhibition of human SK-MEL-5 cells at 10 uM after 48 hrs by sulforhodamine B assay; assay type: functional; settings: SK-MEL-5, 48 h, read-out: GI; procedure, shortened: as §1
[4] = tested on: MOLT-4; assay: Growth inhibition of human MOLT4 cells at 10 uM after 48 hrs by sulforhodamine B assay; assay type: functional; settings: MOLT-4, 48 h, read-out: GI; procedure, shortened: as §1
[5] = Growth inhibition of human EKVX cells at 10 uM after 48 hrs by sulforhodamine B assay; assay type: functional; settings: read-out: GI
Procedure, shortened: (§2)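 NCI-60 one-dose primary screen at a single 10 µM concentration. Cells in RPMI 1640 with 5% FBS, preincubated 24 h at 37 °C, 5% CO2. Drug exposure 48 h, then TCA fixation, SRB staining and absorbance at 515 nm. Percent growth calculated against time-zero and untreated control wells, then converted to percent growth inhibition.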

[6] = tested on: A549; assay: Growth inhibition of human A549/ATCC cells at 10 uM after 48 hrs by sulforhodamine B assay; assay type: functional; settings: A549, 48 h, read-out: GI
Procedure, shortened: (§3)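 Single-dose NCI-60 prescreen at 10 µM for 48 h at 37 °C and 5% CO2, using cells grown in RPMI 1640 with 5% FBS and 2 mM glutamine. Protein was measured by SRB after TCA fixation: 10% final for adherent lines, 16% for suspension lines. Absorbance was read at 515 nm. Percent growth inhibition was obtained by subtracting percent growth from 100.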

[7] = tested on: M14; assay: Growth inhibition of human M14 cells at 10 uM after 48 hrs by sulforhodamine B assay; assay type: functional; settings: M14, 48 h, read-out: GI; procedure, shortened: as §1
[8] = tested on: A498; assay: Growth inhibition of human A498 cells at 10 uM after 48 hrs by sulforhodamine B assay; assay type: functional; settings: A498, 48 h, read-out: GI; procedure, shortened: as §3
[9] = tested on: KM12; assay: Growth inhibition of human KM12 cells at 10 uM after 48 hrs by sulforhodamine B assay; assay type: functional; settings: KM12, 48 h, read-out: GI; procedure, shortened: as §1
[10] = tested on: MDA-MB-468; assay: Growth inhibition of human MDA-MB-468 cells at 10 uM after 48 hrs by sulforhodamine B assay; assay type: functional; settings: MDA-MB-468, 48 h, read-out: GI; procedure, shortened: as §1
[11] = tested on: SW-620; assay: Growth inhibition of human SW620 cells at 10 uM after 48 hrs by sulforhodamine B assay; assay type: functional; settings: SW-620, 48 h, read-out: GI; procedure, shortened: as §1
[12] = tested on: NCI-H322M; assay: Growth inhibition of human NCI-H322M cells at 10 uM after 48 hrs by sulforhodamine B assay; assay type: functional; settings: read-out: GI; procedure, shortened: as §1
[13] = tested on: SK-OV-3; assay: Growth inhibition of human SKOV3 cells at 10 uM after 48 hrs by sulforhodamine B assay; assay type: functional; settings: SK-OV-3, 48 h, read-out: GI; procedure, shortened: as §1
[14] = Growth inhibition of human HCC2998 cells at 10 uM after 48 hrs by sulforhodamine B assay; assay type: functional; settings: HCC 2998, 48 h, read-out: GI; procedure, shortened: as §2
[15] = tested on: MDA-MB-231; assay: Growth inhibition of human MDA-MB-231 cells at 10 uM after 48 hrs by sulforhodamine B assay; assay type: functional; settings: MDA-MB-231, 48 h, read-out: GI; procedure, shortened: as §1
[16] = tested on: CCRF-CEM; assay: Growth inhibition of human CCRF-CEM cells at 10 uM after 48 hrs by sulforhodamine B assay; assay type: functional; settings: read-out: GI; procedure, shortened: as §3
[17] = tested on: HOP-62; assay: Growth inhibition of human HOP62 cells at 10 uM after 48 hrs by sulforhodamine B assay; assay type: functional; settings: HOP-62, 48 h, read-out: GI; procedure, shortened: as §2
[18] = tested on: K562; assay: Growth inhibition of human K562 cells at 10 uM after 48 hrs by sulforhodamine B assay; assay type: functional; settings: K562, 48 h, read-out: GI; procedure, shortened: as §1
[19] = tested on: Malme-3M; assay: Growth inhibition of human MALME-3M cells at 10 uM after 48 hrs by sulforhodamine B assay; assay type: functional; settings: read-out: GI; procedure, shortened: as §1
[20] = Oral bioavailability in human; assay type: ADME, organism-based; settings: in silico prediction
[21] = tested on: BT-549; assay: Growth inhibition of human BT549 cells at 10 uM after 48 hrs by sulforhodamine B assay; assay type: functional; settings: BT-549, 48 h, read-out: GI; procedure, shortened: as §3
[22] = tested on: SK-MEL-2; assay: Growth inhibition of human SK-MEL-2 cells at 10 uM after 48 hrs by sulforhodamine B assay; assay type: functional; settings: SK-MEL-2, 48 h, read-out: GI; procedure, shortened: as §1
[23] = tested on: SN12C; assay: Growth inhibition of human SN12C cells at 10 uM after 48 hrs by sulforhodamine B assay; assay type: functional; settings: read-out: GI; procedure, shortened: as §1
[24] = tested on: UACC-257; assay: Growth inhibition of human UACC257 cells at 10 uM after 48 hrs by sulforhodamine B assay; assay type: functional; settings: UACC-257, 48 h, read-out: GI; procedure, shortened: as §1
[25] = tested on: SF-539; assay: Growth inhibition of human SF539 cells at 10 uM after 48 hrs by sulforhodamine B assay; assay type: functional; settings: SF-539, 48 h, read-out: GI; procedure, shortened: as §1
[26] = tested on: IGROV-1; assay: Growth inhibition of human IGROV1 cells at 10 uM after 48 hrs by sulforhodamine B assay; assay type: functional; settings: IGROV-1, 48 h, read-out: GI; procedure, shortened: as §1
[27] = tested on: T47D; assay: Growth inhibition of human T47D cells at 10 uM after 48 hrs by sulforhodamine B assay; assay type: functional; settings: read-out: GI; procedure, shortened: as §1
[28] = tested on: MCF7; assay: Growth inhibition of human MCF7 cells at 10 uM after 48 hrs by sulforhodamine B assay; assay type: functional; settings: MCF7, 48 h, read-out: GI; procedure, shortened: as §1
[29] = tested on: 786-0; assay: Growth inhibition of human 786-0 cells at 10 uM after 48 hrs by sulforhodamine B assay; assay type: functional; settings: 786-0, 48 h, read-out: GI; procedure, shortened: as §3
[30] = tested on: SF-295; assay: Growth inhibition of human SF295 cells at 10 uM after 48 hrs by sulforhodamine B assay; assay type: functional; settings: SF-295, 48 h, read-out: GI; procedure, shortened: as §1
[31] = tested on: OVCAR-4; assay: Growth inhibition of human OVCAR4 cells at 10 uM after 48 hrs by sulforhodamine B assay; assay type: functional; settings: OVCAR-4, 48 h, read-out: GI; procedure, shortened: as §1
[32] = tested on: RXF 393; assay: Growth inhibition of human RXF393 cells at 10 uM after 48 hrs by sulforhodamine B assay; assay type: functional; settings: RXF 393, 48 h, read-out: GI; procedure, shortened: as §1
[33] = tested on: HL-60(TB); assay: Growth inhibition of human HL-60(TB) cells at 10 uM after 48 hrs by sulforhodamine B assay; assay type: functional; settings: HL-60, 48 h, read-out: GI
Procedure, shortened: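 Single-dose NCI-60 primary screen at 10 µM, 48 h exposure, SRB read-out. Growth percentage of treated versus untreated cells was recorded and given as percent inhibition by subtraction.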

[34] = tested on: NCI-H522; assay: Growth inhibition of human NCI-H522 cells at 10 uM after 48 hrs by sulforhodamine B assay; assay type: functional; settings: NCI-H522, 48 h, read-out: GI; procedure, shortened: as §1

Compound	inhibition of growth at 10 µM [1] [%]	inhibition of growth at 10 µM [2] [%]	inhibition of growth at 10 µM [3] [%]	inhibition of growth at 10 µM [4] [%]	inhibition of growth at 10 µM [5] [%]	inhibition of growth at 10 µM [6] [%]	inhibition of growth at 10 µM [7] [%]	inhibition of growth at 10 µM [8] [%]	inhibition of growth at 10 µM [9] [%]	inhibition of growth at 10 µM [10] [%]	inhibition of growth at 10 µM [11] [%]	inhibition of growth at 10 µM [12] [%]	inhibition of growth at 10 µM [13] [%]	inhibition of growth at 10 µM [14] [%]	inhibition of growth at 10 µM [15] [%]	inhibition of growth at 10 µM [16] [%]	inhibition of growth at 10 µM [17] [%]	inhibition of growth at 10 µM [18] [%]	inhibition of growth at 10 µM [19] [%]	bioavailability [20] [%]	further results
O=C(NS(=O)(=O)c1ccc2nc(-c3ccccc3)c(-c3ccccc3)nc2c1)c1ccccc1	22	12.9	48.9	44.9	26.5	21.1	2.45	42.2	21	40.2	17.4	20.9	12.8	15.3	28.5	41.3	2.87	45.8	7.67	100	inhibition of growth at 10 µM [21]: 7.67%; inhibition of growth at 10 µM [22]: 15.8%; inhibition of growth at 10 µM [23]: 17.4%; inhibition of growth at 10 µM [24]: 15.2%; inhibition of growth at 10 µM [25]: 3.89%; inhibition of growth at 10 µM [26]: 16.5%; inhibition of growth at 10 µM [27]: 57.5%; inhibition of growth at 10 µM [28]: 22.9%; inhibition of growth at 10 µM [29]: 16.5%; inhibition of growth at 10 µM [30]: 21%; inhibition of growth at 10 µM [31]: 16.5%; inhibition of growth at 10 µM [32]: 39.1%; inhibition of growth at 10 µM [33]: 49.4%; inhibition of growth at 10 µM [34]: 23.5%
O=S(=O)(Nc1cccc2ccccc12)c1ccc2nc(-c3ccccc3)c(-c3ccccc3)nc2c1	9.78	20.4	48.6	47.8	71.2	15.3	2.23	31.9	29.9	54.9	26.8	22.2	5.86	4.56	38.7	58.3	2.24	49.6	9.98	100	inhibition of growth at 10 µM [21]: 32.6%; inhibition of growth at 10 µM [22]: 14.9%; inhibition of growth at 10 µM [23]: 8.87%; inhibition of growth at 10 µM [24]: 21.7%; inhibition of growth at 10 µM [25]: 5.57%; inhibition of growth at 10 µM [26]: 1.78%; inhibition of growth at 10 µM [27]: 49.4%; inhibition of growth at 10 µM [28]: 23%; inhibition of growth at 10 µM [29]: 4.34%; inhibition of growth at 10 µM [30]: 3.88%; inhibition of growth at 10 µM [31]: 31.2%; inhibition of growth at 10 µM [32]: 48.6%; inhibition of growth at 10 µM [33]: 71%; inhibition of growth at 10 µM [34]: 47.8%
O=S(=O)(Nc1ccc(Cl)cc1)c1ccc2nc(-c3ccccc3)c(-c3ccccc3)nc2c1	31.9	35.6	74	60.8	57.8	41.9	31	44.3	38.7	76.8	30.3	32.8	18.5	37.9	54.3	61.9	12.8	55.6	6.64	100	inhibition of growth at 10 µM [21]: 77.8%; inhibition of growth at 10 µM [22]: 23.9%; inhibition of growth at 10 µM [23]: 26.9%; inhibition of growth at 10 µM [24]: 17.9%; inhibition of growth at 10 µM [25]: 25.9%; inhibition of growth at 10 µM [26]: 20.8%; inhibition of growth at 10 µM [27]: 72.1%; inhibition of growth at 10 µM [28]: 47.7%; inhibition of growth at 10 µM [29]: 66.9%; inhibition of growth at 10 µM [30]: 40.7%; inhibition of growth at 10 µM [31]: 30.3%; inhibition of growth at 10 µM [32]: 98.8%; inhibition of growth at 10 µM [33]: 66.7%; inhibition of growth at 10 µM [34]: 50.8%
